The source of these data is the RNAGym collection of RNA variant scans (doi:10.1002/anie.201605470).

B1: Osa-1-4 twister ribozyme (parent)
chain: CCGCCUAACACUGCCAAUGCCGGUCCCAAGCCCGGAUAAAAGUGGAGGGGGCGG

This data set covers variants of B1. Put plainly: self-cleavage, relative activity (ratio to wild type); higher = more cleavage; co-transcriptional. The procedure, abridged:
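In vitro transcription at 37 °C for 2 h allowed the twister ribozyme to cleave itself as it was made. Its 54-nucleotide Oryza sativa template had been synthesised with 97 % wild-type base and 1 % of each other base at the 48 positions downstream of the cleavage site. A template-switching oligonucleotide was used for reverse transcription, followed by PCR amplification and deep sequencing. Whether reads carried upstream sequence set the cleavage status, and relative activity is the fraction cleaved normalised to wild type.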
Take CCGCCUAACUCUGCCAAUGCCGGUCCCAAGCUCGGAUAAAAGUGGAGGGGGCGG [A10U C32U]: the self-cleavage is 0.02.
Under CCGCCUAACUCUGCCAAUGCCGGUCCCAAGCACGGAUAAAAGUGGAGGGGGCGG [A10U C32A] stands 0.01; under CCGCCUAACUCUGCCAAUGCCGGUCCCAAGCGCGGAUAAAAGUGGAGGGGGCGG [A10U C32G], 0.04.
CCGCCUAACUCUGCCAAUGCCGGUCCCAAGCCCGGAUAAAAGUGGAGGGGGCUG [A10U G53U]: the self-cleavage came to 0.03.
To CCGCCUAACUCUGCCAAUGCCGGUCCCAAGCCCGGAUAAAAGUGGAGGGGGCCG [A10U G53C] belongs 0.02.
To CCGCCUAACUCUGCCAAUGCCGGUCCCAAGCCCGGAUAAAAGUGGAGGGGGCAG [A10U G53A] belongs 0.04.
Regarding CCGCCUAACUCUGCCAAUGCCGGUCCCAAGCCCGGAUAAAAGUGGAGAGGGCGG [A10U G48A], the self-cleavage was 0.02.
With CCGCCUAACUCUGCCAAUGCCGGUCCCAAGCCCGGAUAAAAGUGGAGCGGGCGG [A10U G48C], the self-cleavage is 0.01.
As for CCGCCUAACUCUGCCAAUGCCGGUCCCAAGCCCGGAUAAAAGUGGAGUGGGCGG [A10U G48U], the self-cleavage was 0.01.
Consider CCGCCUAACUCUGCCAAUGCCGGUCCCAAGCCCGAAUAAAAGUGGAGGGGGCGG [A10U G35A], for which the self-cleavage was found to be 0.06.
Under CCGCCUAACUCUGCCAAUGCCGGUCCCAAGCCCGUAUAAAAGUGGAGGGGGCGG [A10U G35U] stands 0.04; under CCGCCUAACUCUGCCAAUGCCGGUCCCAAGCCCGCAUAAAAGUGGAGGGGGCGG [A10U G35C], 0.03.
For CCGCCUAACAAUGCCAAUGCCGGUCACAAGCCCGGAUAAAAGUGGAGGGGGCGG [C11A C26A], the self-cleavage is 0.06.
Take CCGCCUAACAAUGCCAAUGCCGGUCGCAAGCCCGGAUAAAAGUGGAGGGGGCGG [C11A C26G]: the self-cleavage was 0.06.
To CCGCCUAACAAUGGCAAUGCCGGUCCCAAGCCCGGAUAAAAGUGGAGGGGGCGG [C11A C14G] belongs 0.1; to CCGCCUAACAAUGACAAUGCCGGUCCCAAGCCCGGAUAAAAGUGGAGGGGGCGG [C11A C14A], 0.07.
To CCGCCUAACAAUGUCAAUGCCGGUCCCAAGCCCGGAUAAAAGUGGAGGGGGCGG [C11A C14U] belongs 0.15; to CCGCCUAACUCUGCCAAUGCCGGUCCCAAGCCCGGAUAAAAGUGGACGGGGCGG [A10U G47C], 0.02; to CCGCCUAACUCUGCCAAUGCCGGUCCCAAGCCCGGAUAAAAGUGGAUGGGGCGG [A10U G47U], 0.02.
In the case of CCGCCUAACUCUGCCAAUGCCGGUCCCAAGCCCGGAUAAAAGUGGAAGGGGCGG [A10U G47A], the self-cleavage is 0.02.
Take CCGCCUAACUCUGCCAAUGCCGGCCCCAAGCCCGGAUAAAAGUGGAGGGGGCGG [A10U U24C]: the self-cleavage is 0.02.
To CCGCCUAACUCUGCCAAUGCCGGGCCCAAGCCCGGAUAAAAGUGGAGGGGGCGG [A10U U24G] belongs 0.01.
Consider CCGCCUAACUCUGCCAAUGCCGGACCCAAGCCCGGAUAAAAGUGGAGGGGGCGG [A10U U24A], for which the self-cleavage worked out at 0.03.
To CCGCCUAACAAUGCCAAUGCCGGUGCCAAGCCCGGAUAAAAGUGGAGGGGGCGG [C11A C25G] belongs 0.05.
Consider CCGCCUAACAAUGCCAAUGCCGGUUCCAAGCCCGGAUAAAAGUGGAGGGGGCGG [C11A C25U], for which the self-cleavage stood at 0.18.
Regarding CCGCCUAACAAUGCCAAUGCCGGUACCAAGCCCGGAUAAAAGUGGAGGGGGCGG [C11A C25A], the self-cleavage is 0.11.
In the case of CCGCCUAACUCUGCCAAUUCCGGUCCCAAGCCCGGAUAAAAGUGGAGGGGGCGG [A10U G19U], the self-cleavage was found to be 0.02.
To CCGCCUAACUCUGCCAAUCCCGGUCCCAAGCCCGGAUAAAAGUGGAGGGGGCGG [A10U G19C] belongs 0.01; to CCGCCUAACUCUGCCAAUACCGGUCCCAAGCCCGGAUAAAAGUGGAGGGGGCGG [A10U G19A], 0.05; to CCGCCUAACUCUGCCAAUGCCGGUCCCAAGCCCGGAUAAAAGUAGAGGGGGCGG [A10U G44A], 0.03.
To CCGCCUAACUCUGCCAAUGCCGGUCCCAAGCCCGGAUAAAAGUCGAGGGGGCGG [A10U G44C] belongs 0.09; to CCGCCUAACUCUGCCAAUGCCGGUCCCAAGCCCGGAUAAAAGUUGAGGGGGCGG [A10U G44U], 0.08.
On to CCGCCUAACUCUCCCAAUGCCGGUCCCAAGCCCGGAUAAAAGUGGAGGGGGCGG [A10U G13C], for which the self-cleavage amounted to 0.01.
CCGCCUAACUCUUCCAAUGCCGGUCCCAAGCCCGGAUAAAAGUGGAGGGGGCGG [A10U G13U]: the self-cleavage worked out at 0.
Consider CCGCCUAACUCUACCAAUGCCGGUCCCAAGCCCGGAUAAAAGUGGAGGGGGCGG [A10U G13A], for which the self-cleavage worked out at 0.01.
Under CCGCCUAACAAUGCCAAUGCCGGUCCCAAGCCCGGAUAAAAGUGGAGGGGGCGG [C11A] stands 0.84.
Under CCGCCUAACUCUGCCAAUGCCGGUCCCAAGCCCGGAAAAAAGUGGAGGGGGCGG [A10U U37A] stands 0.04; under CCGCCUAACUCUGCCAAUGCCGGUCCCAAGCCCGGACAAAAGUGGAGGGGGCGG [A10U U37C], 0.05; under CCGCCUAACUCUGCCAAUGCCGGUCCCAAGCCCGGAGAAAAGUGGAGGGGGCGG [A10U U37G], 0.04.
Under CCGCCUAACUCAGCCAAUGCCGGUCCCAAGCCCGGAUAAAAGUGGAGGGGGCGG [A10U U12A] stands 0.05; under CCGCCUAACUCGGCCAAUGCCGGUCCCAAGCCCGGAUAAAAGUGGAGGGGGCGG [A10U U12G], 0.02.
For CCGCCUAACUCCGCCAAUGCCGGUCCCAAGCCCGGAUAAAAGUGGAGGGGGCGG [A10U U12C], the self-cleavage was found to be 0.02.
To CCGCCUAACUCUGCCAAUGCCGGUCCCAAGUCCGGAUAAAAGUGGAGGGGGCGG [A10U C31U] belongs 0.05; to CCGCCUAACUCUGCCAAUGCCGGUCCCAAGCCCAGAUAAAAGUGGAGGGGGCGG [A10U G34A], 0.05; to CCGCCUAACUCUGCCAAUGCCGGUCCCAAGCCCUGAUAAAAGUGGAGGGGGCGG [A10U G34U], 0.03.
With CCGCCUAACUCUGCCAAUGCCGGUCCCAAGCCCCGAUAAAAGUGGAGGGGGCGG [A10U G34C], the self-cleavage came out at 0.03.
Under CCGCCUAACUCUGCCAAUGCCUGUCCCAAGCCCGGAUAAAAGUGGAGGGGGCGG [A10U G22U] stands 0.03; under CCGCCUAACUCUGCCAAUGCCCGUCCCAAGCCCGGAUAAAAGUGGAGGGGGCGG [A10U G22C], 0.02; under CCGCCUAACUCUGCCAAUGCCAGUCCCAAGCCCGGAUAAAAGUGGAGGGGGCGG [A10U G22A], 0.05.
